Where “and” joins values, the source holds several entries; their conditions need not be identical. Equal values may be shown once.
Tested on: HEK-293T
Experiment: Multiplex assay against HEK293T;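 on Population Tubulin-Different-Phenotype (%): share of the cells with healthy nuclei that show this phenotype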
Format: toxicity, cell-based
Details: human
Outline: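 Live cells carried four stains from seeding: Hoechst33342, BioTracker Green Microtubule Cytoskeleton Dye, MitoTracker Red and Annexin V Alexa Fluor 680. They were imaged on a CQ1 microscope at 37°C and 5% CO2 after compound addition. Using CellPathfinder machine-learning gating, cells were split into Hoechst high-intensity objects or normal cells, normal cells into healthy, pyknosed or fragmented nuclei, and pyknosed cells into mitotic or apoptotic; tubulin, mitochondrial-mass and membrane-permeability phenotypes are per cents of healthy-nucleus cells.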

[1] = 12 h, 1 µM, compound concentration 1 uM, replicate 1
[2] = 12 h, 1 µM, compound concentration 1 uM, replicate 2
[3] = 12 h, 10 µM, compound concentration 10 uM, replicate 1
[4] = 12 h, 10 µM, compound concentration 10 uM, replicate 2
[5] = 24 h, 1 µM, compound concentration 1 uM, replicate 1
[6] = 24 h, 1 µM, compound concentration 1 uM, replicate 2
[7] = 24 h, 10 µM, compound concentration 10 uM, replicate 1
[8] = 24 h, 10 µM, compound concentration 10 uM, replicate 2

CC(=O)O[C@H]1C(=O)[C@@]2(C)[C@H]([C@H](OC(=O)c3ccccc3)[C@]3(O)C[C@H](OC(=O)[C@H](O)[C@@H](NC(=O)c4ccccc4)c4ccccc4)C(C)=C1C3(C)C)[C@]1(OC(C)=O)CO[C@@H]1C[C@@H]2O [PACLITAXEL]
Population Apoptotic (%) [1]: 21% and 24%
Population Fragmented Nuclei (%) [1]: 12% and 13%
Population Healthy Nuclei (%) [1]: 71% and 68%
Population Hoechst High Intensity Objects (%) [1]: 10% and 14%
Population Membrane Permeable-Phenotype (%) [1]: 4%
Population Mitochondria Different-Phenotype (%) [1]: 3% and 4%
Population Mitotic Cells (%) [1]: 78% and 75%
Population Normal (%) [1]: 89% and 85%
Population Pyknosed Nuclei (%) [1]: 15% and 18%
Population Tubulin-Different-Phenotype (%) [1]: 2%
Population Apoptotic (%) [2]: 7% and 10%
Population Fragmented Nuclei (%) [2]: 10% and 8%
Population Healthy Nuclei (%) [2]: 85% and 87%
Population Hoechst High Intensity Objects (%) [2]: 1%
Population Membrane Permeable-Phenotype (%) [2]: 1% and 0%
Population Mitochondria Different-Phenotype (%) [2]: 5%
Population Mitotic Cells (%) [2]: 92% and 89%
Population Normal (%) [2]: 98%
Population Pyknosed Nuclei (%) [2]: 3% and 4%
Population Apoptotic (%) [3]: 23% [middle of 4 runs]
Population Fragmented Nuclei (%) [3]: 15% and 13% and 11% and 10%
Population Healthy Nuclei (%) [3]: 69% and 72% and 76% and 75%
Population Hoechst High Intensity Objects (%) [3]: 11% and 7% and 8%
Population Membrane Permeable-Phenotype (%) [3]: 8% and 5% and 4%
Population Mitochondria Different-Phenotype (%) [3]: 5% and 4% and 3%
Population Mitotic Cells (%) [3]: 80% and 77% and 72% and 76%
Population Normal (%) [3]: 88% and 92% and 91%
Population Pyknosed Nuclei (%) [3]: 14% [middle of 4 runs]
Population Tubulin-Different-Phenotype (%) [3]: 2% and 3%
Population Apoptotic (%) [4]: 12% and 6% and 9%
Population Fragmented Nuclei (%) [4]: 8% and 14%
Population Healthy Nuclei (%) [4]: 86% and 81% and 85%
Population Hoechst High Intensity Objects (%) [4]: 1% and 3% and 2%
Population Membrane Permeable-Phenotype (%) [4]: 1% and 0%
Population Mitochondria Different-Phenotype (%) [4]: 7%
Population Mitotic Cells (%) [4]: 87% and 93% and 90%
Population Normal (%) [4]: 98% and 96% and 97%
Population Pyknosed Nuclei (%) [4]: 4% and 3%
Population Tubulin-Different-Phenotype (%) [4]: 4% and 1%
Population Apoptotic (%) [5]: 10% and 29%
Population Fragmented Nuclei (%) [5]: 12% and 13%
Population Healthy Nuclei (%) [5]: 79%
Population Hoechst High Intensity Objects (%) [5]: 7% and 8%
Population Membrane Permeable-Phenotype (%) [5]: 8% and 7%
Population Mitochondria Different-Phenotype (%) [5]: 2% and 4%
Population Mitotic Cells (%) [5]: 89% and 70%
Population Normal (%) [5]: 92% and 91%
Population Pyknosed Nuclei (%) [5]: 8% and 7%
Population Tubulin-Different-Phenotype (%) [5]: 2% and 4%
Population Apoptotic (%) [6]: 7%
Population Fragmented Nuclei (%) [6]: 24% and 32%
Population Healthy Nuclei (%) [6]: 73% and 65%
Population Hoechst High Intensity Objects (%) [6]: 3% and 4%
Population Membrane Permeable-Phenotype (%) [6]: 5% and 3%
Population Mitochondria Different-Phenotype (%) [6]: 1% and 0%
Population Mitotic Cells (%) [6]: 92%
Population Normal (%) [6]: 96% and 95%
Population Pyknosed Nuclei (%) [6]: 1%
Population Apoptotic (%) [7]: 22% [middle of 4 runs]
Population Fragmented Nuclei (%) [7]: 15% [middle of 4 runs]
Population Healthy Nuclei (%) [7]: 80% and 78% and 81% and 79%
Population Hoechst High Intensity Objects (%) [7]: 5% and 3% and 6%
Population Membrane Permeable-Phenotype (%) [7]: 10% and 7%
Population Mitochondria Different-Phenotype (%) [7]: 2% and 3%
Population Mitotic Cells (%) [7]: 77% and 76% and 82% and 79%
Population Normal (%) [7]: 94% and 96% and 93%
Population Pyknosed Nuclei (%) [7]: 4% and 5% and 6% and 7%
Population Tubulin-Different-Phenotype (%) [7]: 4% and 5%
Population Fragmented Nuclei (%) [8]: 30% [middle of 4 runs]
Population Healthy Nuclei (%) [8]: 73% and 69% and 60% and 67%
Population Hoechst High Intensity Objects (%) [8]: 4%
Population Membrane Permeable-Phenotype (%) [8]: 3% and 2%
Population Mitochondria Different-Phenotype (%) [8]: 1% and 0%
Population Mitotic Cells (%) [8]: 87% and 96% and 93% and 98%
Population Normal (%) [8]: 95%
Population Pyknosed Nuclei (%) [8]: 1% and 2%
Population Tubulin-Different-Phenotype (%) [8]: 2%

CNC(=O)c1cc(Oc2ccc(NC(=O)Nc3cc(C(C)(C)C)nn3-c3ccc4ncccc4c3)c(F)c2)ccn1 [REBASTINIB]
Population Apoptotic (%) [1]: 22%
Population Fragmented Nuclei (%) [1]: 22%
Population Healthy Nuclei (%) [1]: 66%
Population Hoechst High Intensity Objects (%) [1]: 15%
Population Membrane Permeable-Phenotype (%) [1]: 11%
Population Mitochondria Different-Phenotype (%) [1]: 4%
Population Mitotic Cells (%) [1]: 77%
Population Normal (%) [1]: 84%
Population Pyknosed Nuclei (%) [1]: 10%
Population Tubulin-Different-Phenotype (%) [1]: 3%
Total Cell Count [1]: 638
Population Apoptotic (%) [2]: 11%
Population Fragmented Nuclei (%) [2]: 11%
Population Healthy Nuclei (%) [2]: 85%
Population Hoechst High Intensity Objects (%) [2]: 4%
Population Membrane Permeable-Phenotype (%) [2]: 7%
Population Mitochondria Different-Phenotype (%) [2]: 3%
Population Mitotic Cells (%) [2]: 88%
Population Normal (%) [2]: 95%
Population Pyknosed Nuclei (%) [2]: 3%
Population Tubulin-Different-Phenotype (%) [2]: 6%
Total Cell Count [2]: 1893
Population Apoptotic (%) [3]: 29%
Population Fragmented Nuclei (%) [3]: 11%
Population Healthy Nuclei (%) [3]: 41%
Population Hoechst High Intensity Objects (%) [3]: 16%
Population Membrane Permeable-Phenotype (%) [3]: 13%
Population Mitochondria Different-Phenotype (%) [3]: 34%
Population Mitotic Cells (%) [3]: 70%
Population Normal (%) [3]: 83%
Population Pyknosed Nuclei (%) [3]: 46%
Population Tubulin-Different-Phenotype (%) [3]: 88%
Total Cell Count [3]: 515
Population Apoptotic (%) [4]: 35%
Population Fragmented Nuclei (%) [4]: 3%
Population Healthy Nuclei (%) [4]: 78%
Population Hoechst High Intensity Objects (%) [4]: 6%
Population Membrane Permeable-Phenotype (%) [4]: 9%
Population Mitochondria Different-Phenotype (%) [4]: 55%
Population Mitotic Cells (%) [4]: 64%
Population Normal (%) [4]: 93%
Population Pyknosed Nuclei (%) [4]: 18%
Population Tubulin-Different-Phenotype (%) [4]: 97%
Total Cell Count [4]: 672
Population Apoptotic (%) [5]: 13%
Population Fragmented Nuclei (%) [5]: 19%
Population Healthy Nuclei (%) [5]: 74%
Population Hoechst High Intensity Objects (%) [5]: 12%
Population Membrane Permeable-Phenotype (%) [5]: 23%
Population Mitochondria Different-Phenotype (%) [5]: 2%
Population Mitotic Cells (%) [5]: 86%
Population Normal (%) [5]: 87%
Population Pyknosed Nuclei (%) [5]: 5%
Population Tubulin-Different-Phenotype (%) [5]: 3%
Total Cell Count [5]: 727
Population Apoptotic (%) [6]: 3%
Population Fragmented Nuclei (%) [6]: 28%
Population Healthy Nuclei (%) [6]: 69%
Population Hoechst High Intensity Objects (%) [6]: 8%
Population Membrane Permeable-Phenotype (%) [6]: 9%
Population Mitochondria Different-Phenotype (%) [6]: 0%
Population Mitotic Cells (%) [6]: 96%
Population Normal (%) [6]: 91%
Population Pyknosed Nuclei (%) [6]: 1%
Population Tubulin-Different-Phenotype (%) [6]: 7%
Total Cell Count [6]: 2966
Population Apoptotic (%) [7]: 46%
Population Fragmented Nuclei (%) [7]: 14%
Population Healthy Nuclei (%) [7]: 44%
Population Hoechst High Intensity Objects (%) [7]: 15%
Population Membrane Permeable-Phenotype (%) [7]: 8%
Population Mitochondria Different-Phenotype (%) [7]: 58%
Population Mitotic Cells (%) [7]: 53%
Population Normal (%) [7]: 84%
Population Pyknosed Nuclei (%) [7]: 40%
Population Tubulin-Different-Phenotype (%) [7]: 92%
Total Cell Count [7]: 485
Population Apoptotic (%) [8]: 43%
Population Fragmented Nuclei (%) [8]: 3%
Population Healthy Nuclei (%) [8]: 81%
Population Hoechst High Intensity Objects (%) [8]: 5%
Population Membrane Permeable-Phenotype (%) [8]: 7%
Population Mitochondria Different-Phenotype (%) [8]: 63%
Population Mitotic Cells (%) [8]: 56%
Population Normal (%) [8]: 94%
Population Pyknosed Nuclei (%) [8]: 15%
Population Tubulin-Different-Phenotype (%) [8]: 98%
Total Cell Count [8]: 674

Source: ChEMBL document CHEMBL4689842, “EUbOPEN Chemogenomics Library wave 1” (2021)
